Test results as given in ChEMBL document CHEMBL3351511, “Protective effects of lupeol against D-galactosamine and lipopolysaccharide-induced fulminant hepatic failure in mice” (J Nat Prod, 2014).
The source made the active and inactive calls. The rule behind the calls is not given here.

Experiments:
Mus musculus [1] = test: Protective effect in GalN/LPS-induced ICR mouse FHF liver injury model assessed as reduction in MyD88 protein level at 100 mg/kg, po administered 1 hr prior to GalN/LPS challenge measured after 6 hrs by Western blotting analysis relative to vehicle-treated control; format: functional, organism-based; design: dose 100 mg/kg
How it was run: (§1)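 Oral pretreatment in olive oil 1 h before ip GalN (800 mg/kg)/LPS (40 μg/kg); liver harvested at 6 h and stored at −75 °C. SDS-PAGE and PVDF transfer used total extract (16−20 μg) for TLR4, MyD88, TRIF, IRAK-1, TRAF6 and IRAK-M, cytosolic (16 μg) for IκB, and nuclear (12 μg) for NF-κB p65. Blots were blocked in 5% milk, given primary antibody overnight at 4 °C, developed by ECL and quantified by densitometry as fold change; n = 6−8.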

Mus musculus [2] = test: Effect on serum ALT level in GalN/LPS-induced ICR mouse FHF liver injury model at 100 mg/kg, po administered 1 hr prior to GalN/LPS challenge measured after 6 hrs (reference value: 2704 +/- 244.2 U/L); format: functional
Mus musculus [3] = test: Protective effect in GalN/LPS-induced ICR mouse FHF liver injury model assessed as increase in IRAK-M protein level at 100 mg/kg, po administered 1 hr prior to GalN/LPS challenge measured after 6 hrs by Western blotting analysis relative to vehicle-treated control; format: functional, organism-based; design: dose 100 mg/kg; how it was run: as §1
Mus musculus [4] = test: Effect on serum IL-6 level in ICR mouse at 100 mg/kg, po after 1 hr by ELISA (reference value: 73.3 +/- 13.1 pg/ml); format: ADME, organism-based; design: dose 100 mg/kg, route oral; settings: in vivo
Mus musculus [5] = test: Protective effect in po dosed GalN/LPS-induced ICR mouse FHF liver injury model assessed as survival administered 1 hr prior to GalN/LPS challenge measured up to 24 hrs; format: functional, organism-based
Mus musculus [6] = test: Protective effect in GalN/LPS-induced ICR mouse FHF liver injury model assessed as reduction in NF-kappaB protein level at 100 mg/kg, po administered 1 hr prior to GalN/LPS challenge measured after 6 hrs by Western blotting analysis relative to vehicle-treated control; format: functional, organism-based; design: dose 100 mg/kg; how it was run: as §1
Mus musculus [7] = test: Protective effect in GalN/LPS-induced ICR mouse FHF liver injury model assessed as reduction in TNF-alpha mRNA expression at 100 mg/kg, po administered 1 hr prior to GalN/LPS challenge measured after 6 hrs by RT-PCR analysis relative to vehicle-treated control; format: functional, organism-based; design: dose 100 mg/kg
How it was run: (§2)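 Oral pretreatment in olive oil 1 h before ip GalN (800 mg/kg)/LPS (40 μg/kg), with liver collected at 6 h. mRNA quantified by SYBR green real-time RT-PCR. Cycling: TNF-α 45 cycles (94/65/72 °C) and IL-6 32 cycles (94/58/72 °C). Levels normalized to β-actin by the Ct method. Mean ± SEM, n = 6−8.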

Mus musculus [8] = test: Effect on liver histology in GalN/LPS-induced ICR mouse FHF liver injury model assessed as reversal of necrosis and inflammatory cell infiltration at 100 mg/kg, po administered 1 hr prior to GalN/LPS challenge measured after 6 hrs by hematoxylin/eosin-labeled microscopic analysis; format: functional, organism-based; design: dose 100 mg/kg
How it was run: (§3)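 Liver taken 6 h after challenge, fixed in 10% neutral-buffered formalin, paraffin-embedded, cut at 5 μm, H&E-stained. One pathologist scored random nonconsecutive fields blinded at 200×; n = 6−8.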

Mus musculus [9] = test: Protective effect in GalN/LPS-induced ICR mouse FHF liver injury model assessed as reduction in TRAF6 protein level at 100 mg/kg, po administered 1 hr prior to GalN/LPS challenge measured after 6 hrs by Western blotting analysis relative to vehicle-treated control; format: functional, organism-based; design: dose 100 mg/kg; how it was run: as §1
Mus musculus [10] = test: Protective effect in GalN/LPS-induced ICR mouse FHF liver injury model assessed as reduction in TRIF protein level at 100 mg/kg, po administered 1 hr prior to GalN/LPS challenge measured after 6 hrs by Western blotting analysis relative to vehicle-treated control; format: functional, organism-based; design: dose 100 mg/kg; how it was run: as §1
Mus musculus [11] = test: Effect on liver histology in ICR mouse at 100 mg/kg, po after 1 hr by hematoxylin/eosin-labeled microscopic analysis relative to control; format: ADME, organism-based; design: dose 100 mg/kg, route oral; settings: in vivo; how it was run: as §3
Mus musculus [12] = test: Protective effect in GalN/LPS-induced ICR mouse FHF liver injury model assessed as reduction in IRAK1 protein level at 100 mg/kg, po administered 1 hr prior to GalN/LPS challenge measured after 6 hrs by Western blotting analysis relative to vehicle-treated control; format: functional, organism-based; design: dose 100 mg/kg; how it was run: as §1
Mus musculus [13] = test: Protective effect in GalN/LPS-induced ICR mouse FHF liver injury model assessed as increase in I-kappaB protein level at 100 mg/kg, po administered 1 hr prior to GalN/LPS challenge measured after 6 hrs by Western blotting analysis relative to vehicle-treated control; format: functional, organism-based; design: dose 100 mg/kg; how it was run: as §1
Mus musculus [14] = test: Effect on serum TNF-alpha level in ICR mouse at 100 mg/kg, po after 1 hr by ELISA (reference value: 42.6 +/- 1.7 pg/ml); format: ADME, organism-based; design: dose 100 mg/kg, route oral; settings: in vivo
Mus musculus [15] = test: Effect on serum ALT level in ICR mouse at 100 mg/kg, po after 1 hr (reference value: 57.4 +/- 8.8 U/L); format: ADME, organism-based; design: dose 100 mg/kg, route oral; settings: in vivo
Mus musculus [16] = test: Toxicity in ICR mouse assessed as survival at 100 mg/kg, po; format: organism-based; design: dose 100 mg/kg, route oral; settings: in vivo
How it was run: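 One hour later they received intraperitoneal PBS vehicle in place of GalN/LPS. Survival was monitored up to 24 h, with 10 mice per survival group, alongside vehicle-only controls.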

Mus musculus [17] = test: Protective effect in GalN/LPS-induced ICR mouse FHF liver injury model assessed as reduction in TLR4 protein level at 100 mg/kg, po administered 1 hr prior to GalN/LPS challenge measured after 6 hrs by Western blotting analysis relative to vehicle-treated control; format: functional, organism-based; design: dose 100 mg/kg; how it was run: as §1
Mus musculus [18] = test: Effect on serum IL-6 level in GalN/LPS-induced ICR mouse FHF liver injury model at 100 mg/kg, po administered 1 hr prior to GalN/LPS challenge measured after 6 hrs by ELISA (reference value: 654.1 +/- 19.7 pg/ml); format: functional
Mus musculus [19] = test: Effect on serum TNF-alpha level in GalN/LPS-induced ICR mouse FHF liver injury model at 100 mg/kg, po administered 1 hr prior to GalN/LPS challenge measured after 6 hrs by ELISA (reference value: 250.8 +/- 5.4 pg/ml); format: functional
Mus musculus [20] = test: Protective effect in GalN/LPS-induced ICR mouse FHF liver injury model assessed as reduction in IL-6 mRNA expression at 100 mg/kg, po administered 1 hr prior to GalN/LPS challenge measured after 6 hrs by RT-PCR analysis relative to vehicle-treated control; format: functional, organism-based; design: dose 100 mg/kg; how it was run: as §2

## C=C(C)[C@@H]1CC[C@]2(C)CC[C@]3(C)[C@H](CC[C@@H]4[C@@]5(C)CC[C@H](O)C(C)(C)[C@@H]5CC[C@]43C)[C@@H]12 [LUPEOL]
Mus musculus [1]
  Activity: Active
Mus musculus [2]
  Activity: 682 U/L
Mus musculus [3]
  Activity: Active
Mus musculus [4]
  Activity: 75.1 pg/mL
Mus musculus [5]
  Activity: Dose-dependent effect
Mus musculus [6]
  Activity: Active
Mus musculus [7]
  Activity: Active
Mus musculus [8]
  Activity: Active
Mus musculus [9]
  Activity: Active
Mus musculus [10]
  Activity: inactive
Mus musculus [11]
  Activity: Non-toxic
Mus musculus [12]
  Activity: Active
Mus musculus [13]
  Activity: Active
Mus musculus [14]
  Activity: 41 pg/mL
Mus musculus [15]
  Activity: 58.1 U/L
Mus musculus [16]
  Activity: Non-toxic
Mus musculus [17]
  Activity: Active
Mus musculus [18]
  Activity: 108.8 pg/mL
Mus musculus [19]
  Activity: 109 pg/mL
Mus musculus [20]
  Activity: Active
